Measured values from ChEMBL document CHEMBL4130485, “Inhibitors of Yellow Fever Virus replication based on 1,3,5-triphenyl-4,5-dihydropyrazole scaffold: Design, synthesis and antiviral evaluation” (Eur J Med Chem, 2017).
The source made the active and inactive calls. The calls are words filed in the database; no cut-off is given here.

Assays:
Yellow fever virus [1] = experiment: (§1) Antiviral activity against Yellow fever virus 17D vaccine (Stamaril Pasteur J07B01) infected in golden hamster BHK21 cells assessed as protection against virus-induced cytopathic effect after 3 to 4 days by MTT assay; format: functional, organism-based; settings: BHK-21
How it was run: (§2)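 BHK-21 cells (MDBK for BVDV) seeded at 5×10^4 (BHK) or 3×10^4 (MDBK) cells/well and grown overnight to confluence. Infected at m.o.i. 0.01 in maintenance MEM-Earle with 0.5% inactivated FBS. Serial compound dilutions added 2 h later (final 100, 20, 4, 0.8 µM; DMSO ≤0.1%). Viability read by MTT after 3–4 days at 37 °C. EC50 obtained by linear regression against untreated controls; mean of three determinations.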

[2] = tested on: Mammalian orthoreovirus 1; experiment: Antiviral activity against Reovirus 1 infected in golden hamster BHK21 cells assessed as protection against virus-induced cytopathic effect after 3 to 4 days by MTT assay; format: functional, organism-based; settings: Mammalian orthoreovirus 1, BHK-21; how it was run: as §2
Human orthopneumovirus = experiment: Antiviral activity against Human respiratory syncytial virus A2 ATCC VR 1540 infected in African green monkey Vero 76 cells assessed as protection against virus-induced cytopathic effect after 5 days by crystal violet staining-based plaque reduction assay; format: functional, organism-based; settings: ATCC VR 1540, Vero 76, 120 h
[3] = Selectivity index, ratio of CC50 for golden hamster BHK21 cells to EC50 for Yellow fever virus 17D; format: toxicity; settings: read-out: Ratio CC50/EC50
How it was run: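 Selectivity index calculated as BHK-21 CC50 divided by YFV EC50, both from MTT assays.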

[4] = Cytotoxicity against African green monkey Vero 76 cells assessed as decrease in cell viability after 48 to 96 hrs by MTT assay; format: cell-based; settings: chlorocebus sabaeus
How it was run: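 Vero 76 cells seeded at 5×10^5 cells/mL in D-MEM with 10% FBS and incubated with serial compound dilutions at 37 °C, 5% CO2. Viability read by MTT after 48–96 h. CC50 by linear regression versus untreated controls.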

Yellow fever virus [5] = experiment: as §1, with “effect at 90 uM pretreated for 2 hrs followed by viral infection and measured” for “effect”, “24” for “3”, “36 hrs post infection” for “4 days”; format: functional, organism-based
How it was run: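 Confluent BHK-21 monolayers inoculated at room temperature with YFV 17-D at 1 PFU/cell, adsorbed 60 min and washed. Compound at 20 µM (test) or 90 µM (6-azauridine reference) added 2 h before infection, during the 2 h infection, or in 2-h windows from 0 to 10 h p.i. Wells washed, refed until 10 h, CPE scored at 24–36 h p.i. Cells frozen and titred by plaque assay.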

[6] = Cytotoxicity against golden hamster BHK21 cells assessed as decrease in cell viability after 72 hrs by MTT assay; format: cell-based, Mesocricetus auratus, BHK-21
How it was run: (§3)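 Uninfected MDBK (6×10^5 cells/mL, 10% horse serum) or BHK (1×10^6 cells/mL, 10% FBS) cells in MEM-Earle with serial compound dilutions at 37 °C, 5% CO2, run in parallel with the antiviral assays. Viability read by MTT after 72 h. CC50 by linear regression; mean of three determinations.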

Vaccinia virus = experiment: Antiviral activity against Vaccinia virus Lister ATCC VR 1549 infected in African green monkey Vero 76 cells assessed as protection against virus-induced cytopathic effect after 3 days by crystal violet staining-based plaque reduction assay; format: functional, organism-based; settings: Orthopoxvirus vaccinia, ATCC VR 1549, Vero 76, 72 h
Human alphaherpesvirus 1 = experiment: Antiviral activity against Human herpesvirus 1 KOS ATCC VR 1493 infected in African green monkey Vero 76 cells assessed as protection against virus-induced cytopathic effect after 3 days by crystal violet staining-based plaque reduction assay; format: functional, organism-based; settings: Human alphaherpesvirus 1, KOS, Vero 76, 72 h
dengue virus type 2 = experiment: Antiviral activity against Dengue virus type 2 clinical isolate infected in golden hamster BHK21 cells assessed as protection against virus-induced cytopathic effect after 3 to 4 days by MTT assay; format: functional, organism-based; settings: BHK-21; how it was run: as §2
West Nile virus = experiment: Antiviral activity against West Nile virus clinical isolate infected in golden hamster BHK21 cells assessed as protection against virus-induced cytopathic effect after 3 to 4 days by MTT assay; format: functional, organism-based; settings: BHK-21; how it was run: as §2
[7] = tested on: Human immunodeficiency virus 1; experiment: Antiviral activity against HIV1 3B infected in human MT4 cells assessed as protection against virus-induced cytopathic effect after 4 days by MTT assay; format: functional, organism-based; settings: Human immunodeficiency virus 1, 3B, MT4, 96 h
How it was run: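 MT-4 cells (1×10^4/well) in RPMI with serial compound dilutions, infected with 100 CCID50 HIV-1 (m.o.i. 0.01). Viability read by MTT after 4 days at 37 °C. EC50 for 50% protection from cytopathicity obtained by linear regression versus untreated controls; mean of three determinations.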

[8] = Cytotoxicity against human MT4 cells assessed as decrease in cell viability after 96 hrs by MTT assay; format: cell-based
How it was run: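 Exponentially growing MT-4 cells seeded at 1×10^5 cells/mL in RPMI-1640 with 10% FBS and incubated with serial compound dilutions at 37 °C, 5% CO2. Viability read by MTT after 96 h. CC50 by linear regression versus untreated controls.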

Yellow fever virus [9] = experiment: Potency index, ratio of azauridine EC50 to compound EC50 for Yellow fever virus 17D vaccine (Stamaril Pasteur J07B01); format: functional
[10] = tested on: Vesicular stomatitis Indiana virus; experiment: Antiviral activity against Vesicular stomatitis virus Indiana ATCC VR 158 infected in African green monkey Vero 76 cells assessed as protection against virus-induced cytopathic effect after 2 days by crystal violet staining-based plaque reduction assay; format: functional, organism-based; settings: ATCC VR 158, Vero 76, 48 h
Enterovirus C = experiment: Antiviral activity against Enterovirus C Sabin […] infected in African green monkey Vero 76 cells assessed as protection against virus-induced cytopathic effect after 2 days by crystal violet staining-based plaque reduction assay; format: functional, organism-based; settings: Vero 76, 48 h
[11] = Cytotoxicity against bovine MDBK cells assessed as decrease in cell viability after 72 hrs by MTT assay; format: cell-based, Bos taurus; settings: cattle; how it was run: as §3
[12] = Antiviral activity against Human enterovirus B Faulkner ATCC VR 185 infected in African green monkey Vero 76 cells assessed as protection against virus-induced cytopathic effect after 3 days by crystal violet staining-based plaque reduction assay; format: functional, cell-based; settings: Faulkner ATCC VR 185, Vero 76, 72 h
[13] = Cytotoxicity against African green monkey Vero 76 cells assessed as decrease in cell viability after 5 days by MTT assay; format: cell-based; settings: chlorocebus sabaeus
[14] = tested on: Bovine viral diarrhea virus 1; experiment: Antiviral activity against Bovine viral diarrhea virus NADL ATCC VR 534 infected in bovine MDBK cells assessed as protection against virus-induced cytopathic effect after 3 to 4 days by MTT assay; format: functional, organism-based, Bovine viral diarrhea virus 1-NADL; settings: Bovine viral diarrhea virus isolates and strains, ATCC VR 534, MDBK; how it was run: as §2
[15] = Selectivity index, ratio of CC50 for African green monkey Vero 76 cells to EC50 for Human coxsackievirus B5 Faulkner; format: toxicity; settings: read-out: Ratio CC50/EC50
How it was run: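 Selectivity index calculated as Vero 76 CC50 (MTT) divided by CVB-5 plaque-reduction EC50.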

[16] = Selectivity index, ratio of CC50 for bovine MDBK cells to EC50 for Bovine viral diarrhea virus NADL ATCC VR 534; format: toxicity; settings: cattle, read-out: Ratio CC50/EC50
How it was run: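 Selectivity index calculated as MDBK CC50 divided by BVDV EC50, both by MTT.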

Row | SMILES | EC50 (Yellow fever virus [1]) | EC50 [2] | EC50 (Human orthopneumovirus) | selectivity ratio [3] | CC50 [4] | CC50 at 72 h [6] | EC50 (Vaccinia virus) | EC50 (Human alphaherpesvirus 1) | EC50 (dengue virus type 2) | EC50 (West Nile virus) | EC50 [7] | CC50 at 96 h [8] | Ratio EC50 (Yellow fever virus [9]) | EC50 [10] | EC50 (Enterovirus C) | CC50 at 72 h [11] | EC50 [12] | CC50 at 120 h [13] | EC50 [14] | also measured
1 | O=c1cnn([C@@H]2O[C@H](CO)[C@@H](O)[C@H]2O)c(=O)[nH]1 [6-AZAURIDINE] | 20 µM | 18 µM | 40 µM | > 5 | 16 µM | > 100 µM |  |  |  |  |  |  |  |  |  |  |  |  |  | Activity (Yellow fever virus [5]): Active
2 | Cc1cccc(C2CC(c3ccc(Oc4ccccc4)cc3)=NN2c2ccc(S(N)(=O)=O)cc2)c1 (stereo unspecified) | 1.8 µM | > 8 µM | > 14 µM | 5 | 81 µM | 8 to 9 µM | > 81 µM | > 81 µM | > 9 µM | > 9 µM | > 35 µM | 35 µM | 10 | > 81 µM | > 81 µM | 6 µM | > 81 µM | 14 µM | > 6 µM | 
3 | Cc1ccccc1C1CC(c2ccc(Oc3ccccc3)cc2)=NN1c1ccc(S(N)(=O)=O)cc1 (stereo unspecified) | 2.2 µM | > 7 µM | > 14 µM | 3.6 | 90 µM | 7 to 8 µM | > 90 µM | > 90 µM | > 8 µM | > 8 µM | 13 µM | 36 µM | 10 | > 90 µM | > 90 µM | 16 µM | > 90 µM | 14 µM | > 16 µM | 
4 | NS(=O)(=O)c1ccc(N2N=C(c3ccc(OCc4ccccc4)cc3)CC2c2cccc(F)c2)cc1 (stereo unspecified) | 2 µM | > 9 µM | > 25 µM | 5.5 | 90 µM | 9 to 11 µM | > 90 µM | > 90 µM | > 11 µM | > 11 µM | > 65 µM | 65 µM | 10 | > 90 µM | > 90 µM | 15 µM | 8.5 µM | 25 µM | 10 µM | selectivity ratio [15]: 10.6; selectivity ratio [16]: 1.5
